Article PMC7114156 (Antiviral Research, 2009)

Columns and labels:
[1] = test system: MT4 cells; experiment: Apoptosis assay; format: cell-based, human; conditions: MT4, 20 h exposure
Procedure, shortened: (§1)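 Apoptosis read as cytoplasmic histone-associated DNA fragments with a Cell Death Detection ELISA kit. Exposure was 20 h for IM9 and MT4 and 40 h for W12 and U937. A405 was read kinetically at 30 °C, and the rate per hour came from linear regression of the linear portion. A Fas-activating antibody was the positive control.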

[2] = test system: adenovirus type 5; experiment: Adenovirus assay: adenovirus-5 replication in HFF cells, viral DNA by qPCR; format: cell-based; conditions: read-out: EC50, adenovirus replication; data not shown
[3] = test system: W12-20850 cells; experiment: Growth of W12-20850 cells, MTS; format: cell-based, human; conditions: read-out: EC50, inhibition of growth of W12 cells; data not shown
Procedure, shortened: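 For the time course, test compound was added at time zero to cells growing in 96-well plates. Growth was followed as rate of MTS reduction over 3 days from day zero, with untreated controls alongside.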

[4] = test system: IM9 cells; experiment: Growth of IM9 cell line; format: cell-based, human; conditions: read-out: EC50, growth of IM9 cells; data not shown
[5] = test system: IM9 cells; experiment: Apoptosis assay; format: cell-based, human; conditions: IM9, 20 h exposure
Procedure, shortened: as §1

[6] = test system: MT4 cells; experiment: Growth of MT4 cell line; format: cell-based, human; conditions: read-out: EC50, growth of MT4 cells; data not shown
[7] = test system: U937 cells; experiment: Apoptosis assay; format: cell-based, human; conditions: U937, 40 h exposure
Procedure, shortened: as §1

[8] = test system: episomal HPV-16 DNA; experiment: Hybrid capture assay for HPV16 DNA in W12-20850 cells; format: cell-based; conditions: read-out: EC50, reduction of HPV DNA; W12 cells; data not shown
Procedure, shortened: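 W12-20850 cells seeded at 7.5 × 10^3/well onto compound (100 to 0.001 μM), 4 days at 37 °C, 5% CO2. MTS growth read, then same cells lysed in 0.2N NaOH/1% Igepal. Episomal HPV-16 DNA measured by hybrid capture: 90 °C 6.5 min, 42 °C overnight, anti-digoxigenin HRP, chemiluminescence. HPV DNA/MTS ratio expressed as % of untreated control. Fit to modified Hill equation.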

[9] = test system: W12 cells; experiment: Apoptosis assay; format: cell-based, human; conditions: W12, 40 h exposure
Procedure, shortened: as §1

Q: Which Apoptosis [1] does the source give for O=C(N[C@H]1CCCc2c1[nH]c1ccc(Cl)cc21)c1ccccn1 [GSK984] here?
A: did not induce apoptosis

Q: What about the EC50 [2] of the same compound?
A: > 10 µM

Q: What about the EC50 [3] of the same compound?
A: 17 ± 3.6 µM

Q: And the EC50 [4]?
A: 13 µM

Q: And the Apoptosis [5]?
A: did not induce apoptosis

Q: What about the EC50 [6] of the same compound?
A: 35 µM

Q: What about the Apoptosis [7] of the same compound?
A: did not induce apoptosis

Q: What about the EC50 [8] of the same compound?
A: 6.9 ± 0.68 µM

Q: And the Apoptosis [9]?
A: did not induce apoptosis
